Reference: ChEMBL document CHEMBL1158339, “Synthesis and anti-microbial screening of some Schiff bases of 3-amino-6,8-dibromo-2-phenylquinazolin-4(3H)-ones” (2009)
Values after ≈ are worked out from the molar mass of the structure shown.

Legend:
Format in all cases: functional
Aspergillus niger [1] = experiment: Antifungal activity against Aspergillus niger ATCC 9029 after 48 hrs by paper disk diffusion technique
Method in brief: (§1)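 Fungal disc diffusion. Autoclaved (120 °C, 30 min) medium is inoculated at 40–50 °C with 1 ml/100 ml of a 10⁵ cfu/ml McFarland-matched suspension and poured to 3–4 mm. Compound-impregnated paper discs in dimethyl formamide are applied. Plates are held 1 h at room temperature, then incubated 48 h at 37 °C.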

Escherichia coli [2] = experiment: Antibacterial activity against Escherichia coli ATCC 25922 after 24 hrs by agar streak dilution method; conditions: ATCC 25922, 24 h
Method in brief: (§2)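 Agar streak dilution MIC. Stock […] in dimethyl formamide. Graded quantities go into molten sterile nutrient agar, poured at 40–50 °C to 3–4 mm depth and left to solidify. Plates are streaked with about 10⁵ cfu/ml bacterial suspension and incubated 24 h at 37 °C. MIC is the lowest concentration with no visible growth.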

Pseudomonas aeruginosa [3] = experiment: Antibacterial activity against Pseudomonas aeruginosa ATCC 2853 after 24 hrs by paper disk diffusion technique
Method in brief: (§3)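 Paper disc diffusion. Nutrient agar autoclaved 120 °C, 30 min, then inoculated at 40–50 °C with 1 ml/100 ml of a 10⁵ cfu/ml suspension matched to McFarland standard and poured to 3–4 mm. Discs impregnated with compound in dimethyl formamide are laid on the solidified agar. Plates are held 1 h at room temperature, then 24 h at 37 °C.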

Bacillus cereus [4] = experiment: Antibacterial activity against Bacillus cereus ATCC 11778 after 24 hrs by paper disk diffusion technique; method in brief: as §3
Pseudomonas aeruginosa [5] = experiment: Antibacterial activity against Pseudomonas aeruginosa ATCC 2853 after 24 hrs by agar streak dilution method; conditions: ATCC 2853, 24 h; method in brief: as §2
Bacillus cereus [6] = experiment: Antibacterial activity against Bacillus cereus ATCC 11778 after 24 hrs by agar streak dilution method; conditions: ATCC 11778, 24 h; method in brief: as §2
[7] = system: Staphylococcus epidermidis; experiment: Antibacterial activity against Staphylococcus epidermidis ATCC 155 after 24 hrs by agar streak dilution method; conditions: ATCC 155, 24 h; method in brief: as §2
Aspergillus niger [8] = experiment: Antifungal activity against Aspergillus niger ATCC 9029 after 48 hrs by agar streak dilution method; conditions: ATCC 9029, 48 h
Method in brief: as §2, with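 “Fungal agar” for “Agar”, “dilution.” for “dilution MIC.”, “Sabouraud dextrose” for “nutrient”, “inoculated” for “streaked”, “cfu/ml” for “cfu/ml bacterial”, “48” for “24”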

Aspergillus fumigatus [9] = experiment: Antifungal activity against Aspergillus fumigatus ATCC 46645 after 48 hrs by paper disk diffusion technique; method in brief: as §1
[10] = system: Staphylococcus epidermidis; experiment: Antibacterial activity against Staphylococcus epidermidis ATCC 155 after 24 hrs by paper disk diffusion technique; method in brief: as §3
Escherichia coli [11] = experiment: Antibacterial activity against Escherichia coli ATCC 25922 after 24 hrs by paper disk diffusion technique; method in brief: as §3
Aspergillus fumigatus [12] = experiment: Antifungal activity against Aspergillus fumigatus ATCC 46645 after 48 hrs by agar streak dilution method; conditions: ATCC 46645, 48 h
Method in brief: as §2, with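 “Fungal agar” for “Agar”, “dilution.” for “dilution MIC.”, “Sabouraud dextrose” for “nutrient”, “inoculated” for “streaked”, “cfu/ml” for “cfu/ml bacterial”, “48” for “24”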

Klebsiella pneumoniae [13] = experiment: Antibacterial activity against Klebsiella pneumoniae ATCC 11298 after 24 hrs by agar streak dilution method; conditions: ATCC 11298, 24 h; method in brief: as §2
Klebsiella pneumoniae [14] = experiment: Antibacterial activity against Klebsiella pneumoniae ATCC 11298 after 24 hrs by paper disk diffusion technique; method in brief: as §3
Staphylococcus aureus [15] = experiment: Antibacterial activity against Staphylococcus aureus ATCC 9144 after 24 hrs by agar streak dilution method; conditions: ATCC 9144, 24 h; method in brief: as §2
Micrococcus luteus [16] = experiment: Antibacterial activity against Micrococcus luteus ATCC 4698 after 24 hrs by agar streak dilution method; conditions: NCTC 2665, 24 h; method in brief: as §2
Micrococcus luteus [17] = experiment: Antibacterial activity against Micrococcus luteus ATCC 4698 after 24 hrs by paper disk diffusion technique; method in brief: as §3
Staphylococcus aureus [18] = experiment: Antibacterial activity against Staphylococcus aureus ATCC 9144 after 24 hrs by paper disk diffusion technique; method in brief: as §3

SMILES | MIC (Escherichia coli [2]) [µg/mL] | MIC (Pseudomonas aeruginosa [5]) [µg/mL] | MIC (Bacillus cereus [6]) [µg/mL] | MIC [7] [µg/mL] | MIC (Aspergillus niger [8]) [µg/mL] | MIC (Aspergillus fumigatus [12]) [µg/mL] | MIC (Klebsiella pneumoniae [13]) [µg/mL] | MIC (Staphylococcus aureus [15]) [µg/mL] | MIC (Micrococcus luteus [16]) [µg/mL] | inhibition zone (IZ) (Aspergillus niger [1]) [mm] | inhibition zone (IZ) (Pseudomonas aeruginosa [3]) [mm] | inhibition zone (IZ) (Bacillus cereus [4]) [mm] | inhibition zone (IZ) (Aspergillus fumigatus [9]) [mm] | inhibition zone (IZ) [10] [mm] | inhibition zone (IZ) (Escherichia coli [11]) [mm] | inhibition zone (IZ) (Klebsiella pneumoniae [14]) [mm] | inhibition zone (IZ) (Micrococcus luteus [17]) [mm] | inhibition zone (IZ) (Staphylococcus aureus [18]) [mm]
O=c1c2cc(Br)cc(Br)c2nc(-c2ccccc2)n1/N=C/c1ccccc1O | 20.4 (≈ 40.9 µM) | 37.2 (≈ 74.5 µM) | 19.9 (≈ 39.9 µM) | 21.3 (≈ 42.7 µM) | 12.2 (≈ 24.4 µM) | 13.6 (≈ 27.2 µM) | 24.3 (≈ 48.7 µM) | 21.8 (≈ 43.7 µM) | 28.2 (≈ 56.5 µM) | 22 | 17 | 21 | 23 | 24 | 22 | 22 | 18 | 20
COc1ccc(/C=N/n2c(-c3ccccc3)nc3c(Br)cc(Br)cc3c2=O)cc1 | 29.9 (≈ 58.3 µM) | 36.2 (≈ 70.5 µM) | 31.9 (≈ 62.2 µM) | 22.2 (≈ 43.3 µM) | 10.1 (≈ 19.7 µM) | 12.3 (≈ 24 µM) | 33.4 (≈ 65.1 µM) | 32.1 (≈ 62.6 µM) | 34.2 (≈ 66.6 µM) | 23 | 16 | 19 | 24 | 20 | 19 | 20 | 18 | 19
O=c1c2cc(Br)cc(Br)c2nc(-c2ccccc2)n1/N=C/c1ccc(O)cc1 | 21.8 (≈ 43.7 µM) | 22.6 (≈ 45.3 µM) | 19.3 (≈ 38.7 µM) | 20.9 (≈ 41.9 µM) | 9.1 (≈ 18.2 µM) | 10.7 (≈ 21.4 µM) | 19 (≈ 38.1 µM) | 17.3 (≈ 34.7 µM) | 17.2 (≈ 34.5 µM) | 24 | 25 | 21 | 21 | 22 | 23 | 27 | 26 | 24
O=c1c2cc(Br)cc(Br)c2nc(-c2ccccc2)n1/N=C/C=C/c1ccccc1 | 20.1 (≈ 39.5 µM) | 25.1 (≈ 49.3 µM) | 21.9 (≈ 43 µM) | 21.4 (≈ 42 µM) | 11.8 (≈ 23.2 µM) | 14.6 (≈ 28.7 µM) | 19.8 (≈ 38.9 µM) | 23.8 (≈ 46.7 µM) | 22.8 (≈ 44.8 µM) | 24 | 19 | 23 | 22 | 24 | 25 | 25 | 21 | 20

Second part, led by results:

MIC (Escherichia coli [2]) [µg/mL] | MIC (Pseudomonas aeruginosa [5]) [µg/mL] | MIC (Bacillus cereus [6]) [µg/mL] | MIC [7] [µg/mL] | MIC (Aspergillus niger [8]) [µg/mL] | MIC (Aspergillus fumigatus [12]) [µg/mL] | MIC (Klebsiella pneumoniae [13]) [µg/mL] | MIC (Staphylococcus aureus [15]) [µg/mL] | MIC (Micrococcus luteus [16]) [µg/mL] | SMILES | inhibition zone (IZ) (Aspergillus niger [1]) [mm] | inhibition zone (IZ) (Pseudomonas aeruginosa [3]) [mm] | inhibition zone (IZ) (Bacillus cereus [4]) [mm] | inhibition zone (IZ) (Aspergillus fumigatus [9]) [mm] | inhibition zone (IZ) [10] [mm] | inhibition zone (IZ) (Escherichia coli [11]) [mm] | inhibition zone (IZ) (Klebsiella pneumoniae [14]) [mm] | inhibition zone (IZ) (Micrococcus luteus [17]) [mm] | inhibition zone (IZ) (Staphylococcus aureus [18]) [mm]
19.8 (≈ 39.8 µM) | 21.2 (≈ 42.6 µM) | 21.9 (≈ 44 µM) | 22.6 (≈ 45.5 µM) | 15.2 (≈ 30.6 µM) | 14.6 (≈ 29.4 µM) | 29.1 (≈ 58.5 µM) | 31.1 (≈ 62.6 µM) | 25.1 (≈ 50.5 µM) | Cc1ccc(/C=N/n2c(-c3ccccc3)nc3c(Br)cc(Br)cc3c2=O)cc1 | 22 | 22 | 21 | 24 | 20 | 24 | 19 | 23 | 18
19.8 (≈ 37.5 µM) | 36.1 (≈ 68.4 µM) | 23.6 (≈ 44.7 µM) | 21.8 (≈ 41.3 µM) | 10.7 (≈ 20.3 µM) | 11.6 (≈ 22 µM) | 34.6 (≈ 65.5 µM) | 22.6 (≈ 42.8 µM) | 30.1 (≈ 57 µM) | O=c1c2cc(Br)cc(Br)c2nc(-c2ccccc2)n1/N=C/c1cccc([N+](=O)[O-])c1 | 25 | 19 | 22 | 23 | 22 | 26 | 21 | 23 | 21
